Reference: article PMC4243878 (British Journal of Clinical Pharmacology, 2014)
Values joined by “and” are separate entries in the source; they are usually repeats but may differ in a detail not shown here. Equal values may be shown once. Read-outs that look alike come from different tables or passages of the source.

Legend:
[1] = assay type: in vivo, human; details: Cohort 1, boceprevir 800 mg every 8 h + dolutegravir 50 mg once daily (n = 15); geometric mean (%CVb)
Method in brief: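 Cohort 1 took 800 mg oral boceprevir three times daily with 50 mg dolutegravir daily for 10 days, with moderate-fat meals. Plasma was acidified with phosphoric acid, and the stereoisomers were extracted by solid-phase extraction. Analysis was LC-MS/MS with heated nebulizer, positive ion mode, calibrated 0.0052–5.2 and 0.0048–4.8 μg ml−1. Parameters came from noncompartmental steady-state analysis, reported as geometric means (%CVb) and median Tmax, and were compared with label values without statistics.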

[2] = cited from earlier work
[3] = assay type: in vivo, human; details: for Cmin / AUC / Cmax / concentration at 24 h / half-life: geometric mean (95% CI); for AUC / Cmax / concentration at 24 h / half-life: both, human, plasma, oral; for AUC: AUC0–τ; for concentration at 24 h: Cτ
Method in brief: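 Healthy adults took 50 mg oral dolutegravir once daily with a morning moderate-fat meal, alone for 5 days. They then continued for 10 days with boceprevir 800 mg or telaprevir 750 mg three times daily, with no washout. Plasma was assayed by validated LC-MS/MS. Noncompartmental parameters used actual sampling times, with Cτ taken at 24 h postdose. Log-transformed AUC0–τ, Cmax and Cτ were analysed by mixed-model ANOVA (subject random, treatment fixed). Results were given as GLS mean ratios with 95% CI versus dolutegravir alone.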

[4] = Safety: adverse events in healthy adult subjects; assay type: in vivo, human; details: dolutegravir n = 32, combinations n = 16 each
Method in brief: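 Healthy adults aged 18–65 were randomised into two cohorts of 16. Period 1: 50 mg dolutegravir once daily for 5 days. Period 2, with no washout: Cohort 1 added boceprevir 800 mg three times daily, Cohort 2 added telaprevir 750 mg three times daily, both for 10 days. Doses were given with moderate-fat meals (30% fat, 600 calories). Adverse events were recorded and graded for intensity and drug relatedness.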

[5] = previous dolutegravir clinical studies; cited from earlier work
[6] = assay type: in vivo, human; details: Cohort 2, telaprevir 750 mg every 8 h + dolutegravir 50 mg once daily (n = 15)
Method in brief: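 Cohort 2 took 750 mg oral telaprevir three times daily with 50 mg dolutegravir daily for 10 days, with moderate-fat meals. Plasma was acidified with phosphoric acid, and (S)-telaprevir was extracted by supported liquid extraction. Analysis was LC-MS/MS with TurboIonSpray, positive ion mode, calibrated 0.1–20 μg ml−1. Steady-state parameters came from noncompartmental analysis and were compared with label data without formal statistics.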

[7] = cited from earlier work; remark: listed apart in the source
[8] = Boceprevir alone, historical, ref Boceprevir package insert, 2013
[9] = Cohort 1, dolutegravir 50 mg once daily + boceprevir 800 mg every 8 h, Period 2 (n = 13)
[10] = Cohort 1, dolutegravir + boceprevir vs. dolutegravir
[11] = Cohort 2, dolutegravir 50 mg once daily + telaprevir 750 mg every 8 h, Period 2 (n = 15)
[12] = Cohort 2, dolutegravir + telaprevir vs. dolutegravir
[13] = 50 mg, Cohort 1, dolutegravir 50 mg once daily alone, Period 1 (n = 16)
[14] = 50 mg, Cohort 2, dolutegravir 50 mg once daily alone, Period 1 (n = 16)
[15] = coadministration with telaprevir vs dolutegravir alone
[16] = Telaprevir alone, historical, ref Telaprevir package insert, 2013

CC(C)(C)NC(=O)N[C@H](C(=O)N1C[C@H]2[C@@H]([C@H]1C(=O)NC(CC1CCC1)C(=O)C(N)=O)C2(C)C)C(C)(C)C (stereo partly shown) [Boceprevir, boceprevir]
Cmin [1]: 0.07 (23) μg ml^−1 | Cτ [1]: 0.08 (35) μg ml^−1 | AUC0–τ [2, 8]: 5408 ng·h/mL | Cmax [2, 8]: 1723 ng/mL | Cmin [2, 8]: 80 ng/mL | half-life [2]: 3 to 4 h

C[C@@H]1CCO[C@H]2Cn3cc(C(=O)NCc4ccc(F)cc4F)c(=O)c(O)c3C(=O)N12 [Dolutegravir]
Cmin [3, 9]: 1.36 (1.10, 1.68) μg ml^−1 | Cmin ([3]; Cohort 1, dolutegravir 50 mg once daily alone, Period 1 (n = 16)): 1.00 (0.79, 1.25) μg ml^−1 | AUC0–τ GLS mean ratio (95% CI) [3, 10]: 1.07 (0.924, 1.234) | Cmax GLS mean ratio (95% CI) [3, 10]: 1.05 (0.941, 1.176) | Cmin GLS mean ratio (95% CI) [3, 10]: 1.36 (1.106, 1.684) | Cτ GLS mean ratio (95% CI) [3, 10]: 1.08 (0.878, 1.329) | t1/2 GLS mean ratio (95% CI) [3, 10]: 1.05 (0.940, 1.166) | Cmin [3, 11]: 2.03 (1.73, 2.38) μg ml^−1 | Cmin ([3]; Cohort 2, dolutegravir 50 mg once daily alone, Period 1 (n = 16)): 1.18 (0.96, 1.46) μg ml^−1 | AUC0–τ GLS mean ratio (95% CI) [3, 12]: 1.25 (1.183, 1.327) | Cmax GLS mean ratio (95% CI) [3, 12]: 1.19 (1.096, 1.282) | Cmin GLS mean ratio (95% CI) [3, 12]: 1.76 (1.570, 1.963) | Cτ GLS mean ratio (95% CI) [3, 12]: 1.37 (1.274, 1.468) | t1/2 GLS mean ratio (95% CI) [3, 12]: 1.18 (1.061, 1.305) | AUC [3, 13]: 61500 ng·h/mL | AUC [3, 14]: 68900 ng·h/mL | Cmax [3, 13]: 4620 ng/mL | Cmax [3, 14]: 4990 ng/mL | concentration at 24 h [3, 13]: 1310 ng/mL | concentration at 24 h [3, 14]: 1590 ng/mL | half-life ([3]; 50 mg, t1/2, Cohort 1, dolutegravir 50 mg once daily alone, Period 1 (n = 16)): 13.2 h | half-life ([3]; 50 mg, t1/2, Cohort 2, dolutegravir 50 mg once daily alone, Period 1 (n = 16)): 14.5 h | AUC [3, 9]: 65300 ng·h/mL | AUC [3, 11]: 84200 ng·h/mL | Cmax [3, 9]: 4820 ng/mL | Cmax [3, 11]: 5810 ng/mL | concentration at 24 h [3, 9]: 1400 ng/mL | concentration at 24 h [3, 11]: 2090 ng/mL | half-life ([3]; t1/2, Cohort 1, dolutegravir 50 mg once daily + boceprevir 800 mg every 8 h, Period 2 (n = 13)): 13.8 h | half-life ([3]; t1/2, Cohort 2, dolutegravir 50 mg once daily + telaprevir 750 mg every 8 h, Period 2 (n = 14)): 16.7 h | change (increase) in dolutegravir Cτ ([3]; coadministration with boceprevir vs dolutegravir alone): 8% and < 10% | increase in dolutegravir AUC0–τ [3, 15]: 25% | increase in dolutegravir Cmax [3, 15]: 19% | increase in dolutegravir Cτ [3, 15]: 37% | change in dolutegravir exposure ([3]; with boceprevir): 7% | change in dolutegravir exposure ([3]; with telaprevir): 25% | All adverse events: Abdominal pain [4]: 0 n (%) | All adverse events: Anal haemorrhage [4]: 0 n (%) | All adverse events: Anorectal discomfort [4]: 0 n (%) | All adverse events: Any adverse event [4]: 4 (13) n (%) | All adverse events: Dysgeusia [4]: 0 n (%) | All adverse events: Haemorrhoids [4]: 0 n (%) | All adverse events: Headache [4]: 2 (6) n (%) | All adverse events: Maculopapular rash [4]: 1 (3) n (%) | Drug-related adverse events: Abdominal pain [4]: 0 n (%) | Drug-related adverse events: Any adverse event [4]: 2 (6) n (%) | Drug-related adverse events: Dysgeusia [4]: 0 n (%) | Drug-related adverse events: Headache [4]: 1 (3) n (%) | Drug-related adverse events: Maculopapular rash [4]: 1 (3) n (%) | Subjects withdrawn because of AEs [4]: 0 n (%) | Elevated alanine aminotransferase, frequency [5]: <1–2 % of subjects

CCC[C@H](NC(=O)[C@@H]1[C@H]2CCC[C@H]2CN1C(=O)[C@@H](NC(=O)[C@@H](NC(=O)c1cnccn1)C1CCCCC1)C(C)(C)C)C(=O)C(=O)NC1CC1 [Telaprevir, telaprevir]
Cmin ([6]; geometric mean (%CVb)): 1.72 (25) μg ml^−1 | Cτ ([6]; geometric mean (%CVb)): 1.75 (26) μg ml^−1 | Tmax ([6]; median (range)): 3.00 (2.0, 4.0) h | AUC0–τ [7, 16]: 22300 ng·h/mL | Cmax [7, 16]: 3510 ng/mL | Cmin [7, 16]: 2030 ng/mL | half-life [7]: 9 to 10 h
